Laboratory results: ChEMBL document CHEMBL3580606, “One-pot reaction to obtain N,N'-disubstituted guanidines of pyrazolo[4,3-e][1,2,4]triazolo[1,5-c]pyrimidine scaffold as human A3 adenosine receptor antagonists” (J Med Chem, 2015)

Columns and labels:
[1] = molecular target: T1, Adenosine receptor A1 (Homo sapiens) (UniProt P30542); assay: (§1) Displacement of [3H]-DPCPX from human adenosine A1 receptor expressed in CHO cell membranes after 120 mins by scintillation counting analysis; design: concentration or dose not given beside the values
T1 sequence (whole entry): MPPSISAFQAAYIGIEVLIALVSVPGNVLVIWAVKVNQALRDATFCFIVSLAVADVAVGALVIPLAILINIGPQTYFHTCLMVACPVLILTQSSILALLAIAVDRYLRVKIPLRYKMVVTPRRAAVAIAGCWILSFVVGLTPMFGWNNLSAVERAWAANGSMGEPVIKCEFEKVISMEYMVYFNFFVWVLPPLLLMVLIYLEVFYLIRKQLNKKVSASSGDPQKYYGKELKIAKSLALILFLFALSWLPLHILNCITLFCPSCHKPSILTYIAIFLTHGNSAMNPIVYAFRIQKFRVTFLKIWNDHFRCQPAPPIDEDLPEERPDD
In short: (§2)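 Membranes from transfected CHO cells in 50 mM Tris HCl pH 7.4 at 50 µg protein/assay, pretreated with adenosine deaminase 2 IU/ml. [3H]DPCPX 1 nM against 6-8 antagonist concentrations, 120 min at 25 °C. Non-specific binding defined with 1 µM DPCPX. GF/B filtration, then scintillation counting. Ki by Cheng-Prusoff, n=3-6, mean ± SEM.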

[2] = molecular target: T2, Adenosine receptor A1 (Homo sapiens, UniProt P30542); assay: as §1; in short: as §2
T2 sequence (P30542 whole entry): T1 sequence (whole entry)

[3] = molecular target: Adenosine receptor A2a (Homo sapiens, UniProt P29274); assay: Displacement of [3H]-ZM241385 from human adenosine A2A receptor expressed in CHO cell membranes after 60 mins by scintillation counting analysis
In short: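 Membranes from transfected CHO cells in 50 mM Tris HCl, 10 mM MgCl2, pH 7.4, at 50 µg protein/assay. [3H]ZM241385 2 nM with 6-8 competitor concentrations, 60 min at 4 °C. Non-specific binding defined with 1 µM ZM241385. Filtered on GF/B, bound radioactivity counted. Ki via Cheng-Prusoff, n=3-6, mean ± SEM.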

[4] = molecular target: T3, Adenosine receptor A3 (Homo sapiens, UniProt P0DMS8); assay: (§3) Displacement of [3H]-MRE3008F20 from human adenosine A3 receptor expressed in CHO cell membranes after 120 mins by scintillation counting analysis
T3 sequence (P0DMS8 whole entry): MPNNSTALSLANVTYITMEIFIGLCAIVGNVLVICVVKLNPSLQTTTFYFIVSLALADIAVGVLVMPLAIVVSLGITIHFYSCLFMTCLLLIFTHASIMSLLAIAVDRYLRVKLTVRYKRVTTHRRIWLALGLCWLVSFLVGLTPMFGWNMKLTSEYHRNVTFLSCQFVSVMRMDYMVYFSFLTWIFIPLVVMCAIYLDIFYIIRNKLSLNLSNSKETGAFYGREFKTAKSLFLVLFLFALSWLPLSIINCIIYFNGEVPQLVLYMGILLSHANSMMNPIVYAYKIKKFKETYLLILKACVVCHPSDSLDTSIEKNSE
In short: (§4)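 Membranes from transfected CHO cells in 50 mM Tris HCl, 10 mM MgCl2, 1 mM EDTA, pH 7.4, at 50 µg protein/assay. [3H]MRE3008F20 1 nM with 6-8 ligand concentrations, 120 min at 4 °C. Non-specific binding defined with 1 µM MRE3008F20. GF/B filtration, then scintillation counting. Ki by Cheng-Prusoff, n=3-6, mean ± SEM.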

[5] = molecular target: T4, Adenosine receptor A3 (Homo sapiens) (UniProt P0DMS8); assay: Antagonist activity at human adenosine A3 receptor expressed in CHO cells assessed as inhibition of Cl-IB-MECA-mediated suppression of forskolin-induced cyclic-AMP accumulation by scintillation counting analysis in presence of [3H]-cyclic AMP; assay type: cell-based
T4 sequence (whole entry): T3 sequence (P0DMS8 whole entry)
In short: (§5)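 Preincubated at 37 °C. A2B: antagonism of NECA (100 nM)-stimulated cAMP. A3: forskolin 1 µM plus Cl-IB-MECA (100 nM). Stopped with cold 6% TCA, then ether-extracted. cAMP measured by competition protein binding with [3H]cAMP. KB derived by modified Cheng-Prusoff (Leff and Dougall), mean ± SEM.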

[6] = molecular target: T5, Adenosine receptor A2b (Homo sapiens) (UniProt P29275); assay: Antagonist activity at human adenosine A2B receptor expressed in CHO cells assessed as inhibition of NECA-stimulated cyclic AMP production by scintillation counting analysis in presence of [3H]-cyclic AMP; assay type: cell-based; design: inhibition: concentration or dose not given beside the values; conditions: for inhibition: concentration not given here; in short: as §5
T5 sequence (whole entry): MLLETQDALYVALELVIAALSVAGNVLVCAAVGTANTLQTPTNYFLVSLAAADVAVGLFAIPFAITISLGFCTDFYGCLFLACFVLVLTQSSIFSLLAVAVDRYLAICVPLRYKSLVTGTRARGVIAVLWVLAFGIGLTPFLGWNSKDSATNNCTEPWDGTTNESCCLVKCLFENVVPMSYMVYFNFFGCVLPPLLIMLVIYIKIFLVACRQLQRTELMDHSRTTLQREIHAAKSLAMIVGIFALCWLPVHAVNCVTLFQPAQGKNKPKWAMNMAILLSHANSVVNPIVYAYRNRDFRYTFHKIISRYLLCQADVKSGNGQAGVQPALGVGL

[7] = molecular target: T4, Adenosine receptor A3 (Homo sapiens); assay: as §3; in short: as §4

Adenosine receptor A2a, sequence (P29274 whole entry): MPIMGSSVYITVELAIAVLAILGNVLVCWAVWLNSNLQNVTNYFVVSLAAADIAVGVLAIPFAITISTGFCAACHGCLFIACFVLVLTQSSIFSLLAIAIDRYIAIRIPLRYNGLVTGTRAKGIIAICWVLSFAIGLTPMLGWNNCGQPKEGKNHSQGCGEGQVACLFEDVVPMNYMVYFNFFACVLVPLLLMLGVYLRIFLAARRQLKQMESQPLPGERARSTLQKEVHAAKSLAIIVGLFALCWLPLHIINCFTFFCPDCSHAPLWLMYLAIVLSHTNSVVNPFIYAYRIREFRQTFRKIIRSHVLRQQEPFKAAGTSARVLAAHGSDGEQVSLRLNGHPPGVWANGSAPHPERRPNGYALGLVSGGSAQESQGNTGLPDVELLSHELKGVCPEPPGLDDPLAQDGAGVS

Row | SMILES | inhibition [1] [%] | Ki [2] [nM] | Ki [3] [nM] | inhibition [3] [%] | Ki [4] [nM] | Kb [5] [nM] | Kb [6] [nM] | inhibition [6] [%] | inhibition [7] [%] | inhibition ([5]; concentration not given here) [%]
1 | Cn1cc2c(nc(N=C(Nc3cccc(Cl)c3)Nc3cccc(Cl)c3)n3nc(-c4ccco4)nc23)n1 | 17 | > 1000 | > 1000 | 1 | 89 | 74 | > 1000 | 1 |  | 
2 | Cn1cc2c(nc(N=C(Nc3ccc(Br)cc3)Nc3ccc(Br)cc3)n3nc(-c4ccco4)nc23)n1 | 1 | > 1000 | > 1000 | 10 | 345 | 362 | > 1000 | 1 |  | 
3 | Cn1cc2c(nc(N=C(Nc3ccc([N+](=O)[O-])cc3)Nc3ccc([N+](=O)[O-])cc3)n3nc(-c4ccco4)nc23)n1 | 1 | > 1000 | > 1000 | 1 | 18 | 13 | > 1000 | 1 |  | 
4 | Cn1cc2c(nc(N=C(Nc3ccc(C#N)cc3)Nc3ccc(C#N)cc3)n3nc(-c4ccco4)nc23)n1 | 1 | > 1000 | > 1000 | 1 | 30 | 33 | > 1000 | 1 |  | 
5 | COc1cccc(NC(=Nc2nc3nn(C)cc3c3nc(-c4ccco4)nn23)Nc2cccc(OC)c2)c1 | 1 | > 1000 | > 1000 | 18 | 155 | 141 | > 1000 | 1 |  | 
6 | Cc1ccc(NC(=Nc2nc3nn(C)cc3c3nc(-c4ccco4)nn23)Nc2ccc(C)cc2)cc1 | 6 | > 1000 | > 1000 | 1 | 63 | 57 | > 1000 | 3 |  | 
7 | CCN/C(=N\c1nc2nn(C)cc2c2nc(-c3ccco3)nn12)NCCCN(C)C | 22 | > 1000 | > 1000 | 3 | > 1000 | > 1000 | > 1000 | 1 | 19 | 3
8 | Cn1cc2c(nc(N=C(Nc3ccc(Cl)cc3)Nc3ccc(Cl)cc3)n3nc(-c4ccco4)nc23)n1 | 8 | > 1000 | > 1000 | 11 | 71 | 63 | > 1000 | 2 |  | 
9 | COc1ccc(NC(=Nc2nc3nn(C)cc3c3nc(-c4ccco4)nn23)Nc2ccc(OC)cc2)cc1 | 7 | > 1000 | > 1000 | 1 | 42 | 42 | > 1000 | 4 |  | 
10 | Cn1cc2c(nc(N=C(NC3CCCCC3)NC3CCCCC3)n3nc(-c4ccco4)nc23)n1 | 25 | > 1000 | > 1000 | 3 | 29 | 32 | > 1000 | 4 |  | 
11 | Cn1cc2c(nc(N=C(Nc3ccccc3)Nc3ccccc3)n3nc(-c4ccco4)nc23)n1 | 10 | > 1000 | > 1000 | 2 | 79 | 67 | > 1000 | 1 |  | 
12 | Cn1cc2c(nc(N=C(Nc3cccc(C(F)(F)F)c3)Nc3cccc(C(F)(F)F)c3)n3nc(-c4ccco4)nc23)n1 | 3 | > 1000 | > 1000 | 1 | 520 | 537 | > 1000 | 2 |  | 
13 | Cn1cc2c(nc(N=C(Nc3ccc(F)cc3)Nc3ccc(F)cc3)n3nc(-c4ccco4)nc23)n1 | 1 | > 1000 | > 1000 | 16 | 122 | 129 | > 1000 | 1 |  | 
14 | CC(C)NC(=Nc1nc2nn(C)cc2c2nc(-c3ccco3)nn12)NC(C)C | 4 | > 1000 | > 1000 | 1 | 33 | 36 | > 1000 | 3 |  | 
